Screens deposited in PubChem by several laboratories.
EBV gp42 block = blocks Epstein-Barr virus glycoprotein 42 binding | Q1HVG2 | Fluorescence polarization binding assay, mP read-out | inhibition, % (tested at 21.74 µM) | hit rate 0.42% among 220,000; in the data active = inhibition above about 50%
Target sequence (Q1HVG2 whole entry, looked up): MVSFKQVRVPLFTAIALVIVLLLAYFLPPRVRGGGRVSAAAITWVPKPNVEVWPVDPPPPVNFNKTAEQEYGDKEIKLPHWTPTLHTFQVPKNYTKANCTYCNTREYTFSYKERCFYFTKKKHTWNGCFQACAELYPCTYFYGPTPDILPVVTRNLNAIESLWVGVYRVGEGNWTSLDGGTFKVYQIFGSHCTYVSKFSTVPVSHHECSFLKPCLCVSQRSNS
MPTP block = inhibitors of mitochondrial permeability transition pore; isolated mouse mitochondria, Ca2+ swelling absorbance, 30 min; inhibition, % at 10 µM; hit rate 1.4% among 360,000;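 active = inhibition of 50% or more, scaled per plate between neutral and stimulator controls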;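 note: 0% = DMSO wells given calcium and 100% = 1 mM EGTA wells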
NR3A LBD binder = modulators (binders) of human NR3A ligand-binding domain; NR3A LBD differential scanning fluorimetry, Tm shift; 0% = protein alone, 100% = glycine-bound protein; Tm shift relative to glycine control, % at 25 µM; hit rate 2.5% among 340,000; AID 1259313;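 active = melting temperature shift of at least 10% of the positive control shift, at one fixed dose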
TbMetRS inhib = blocks T. brucei methionyl-tRNA synthetase activity; purified T. brucei MetRS, ATP depletion, Kinase-Glo luminescence; inhibition, % at 11.9 µM; hit rate 0.4% among 360,000; AID 624268;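 active = inhibition above a per-plate cutoff of the control wells' mean inhibition plus 3 SD, cut at about 5.5% in these data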;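 note: 0% = DMSO wells median and 100% = median of wells with control inhibitor compound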
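Material: parasite MetRS enzyme / Replication: singlicate, one well per compound / Signal: luminescence of leftover ATP / Schedule: 2 h aminoacylation at 25 °C after 15 min preincubation / Medium: HEPES-MgCl2-KCl buffer plus DTT, spermine, BSA, pyrophosphatase / Doses: 11.9 µM single point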
CHOP inh = blocks CHOP induction under ER stress; CHO-K1 CHOP-promoter luciferase, tunicamycin-induced, 15-18 h; inhibition, % at 10 µM; AID 2732; hit rate 3.8% among 220,000;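 active = compounds that reduced the stress-induced luciferase reporter signal by more than about 70% of percent inhibition, limit read from the data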;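 note: 0% = tunicamycin plus vehicle and 100% = wells without tunicamycin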
WT yeast gro inh = growth inhibition of WT yeast, mitochondrial fusion screen; inhibition, % at 10 µM; mitochondrial fusion phenotypic screen, WT strain; hit rate 2.1% among 190,000; in the data active = inhibition above about 58%; tested in S. cerevisiae
* hit, by the source's call; . = no result shown. This is a sample that favours compounds with a hit; in the whole collection about 6.4% have one here.

SMILES | EBV gp42 block | MPTP block | NR3A LBD binder | TbMetRS inhib | CHOP inh | WT yeast gro inh
COc1cccc(-n2c(SCC(=O)N3CCCCC3)nc3c([nH]c4ccccc43)c2=O)c1 | -13 | 2 | 3 | 0 | 71* | -1
CC(=O)NCCNC(=O)[C@H](Cc1ccccc1)NC(=O)c1cccs1 | -4 | 3 | 0 | 0 | 12 | 5
Cc1c(C(=O)O)cnc2c([N+](=O)[O-])cnn12 | -6 | 0 | -1 | 0 | -7 | -5
CCOC(=O)c1c(NC(=O)/C=C/C(=O)O)sc(C)c1-c1ccc(Cl)cc1 | 9 | 2 | -3 | 1 | -4 | -19
O=C(CN(c1ccc(Cl)cc1)S(=O)(=O)c1ccccc1)N1CCN(c2ccccc2)CC1 | -9 | 4 | -3 | 0 | 73* | 15
COc1ccc(C2CC(c3ccccc3C(F)(F)F)=NN2c2ccc(S(N)(=O)=O)cc2)cc1 (stereo not drawn) | . | 0 | 18* | 0 | . | .
Cc1c(C(=O)Nc2ccc(Oc3ccccc3)cc2)sc2nc3n(c(=O)c12)CCC3 | -28 | -2 | 3 | 0 | 53 | 61*
Cc1cc(Oc2ccc(N)cn2)cc(C)c1Cl | 2 | 1 | 1 | 0 | 6 | .
CC(=O)c1ccc2c(c1)C1C=CCC1C(C(=O)O)N2 (stereo not drawn) | -5 | 1 | -1 | 0 | -10 | 12
CC1=CC(C)(C)N(S(=O)(=O)c2ccc(F)cc2)c2ccc(C)cc21 | -2 | 3 | -3 | 0 | . | 81*
Cc1cccn2c(=O)c(/C=C(\C#N)S(=O)(=O)c3ccccc3)c(Oc3ccc(Cl)cc3)nc12 | -19 | 0 | 0 | 0 | 43 | 60*
C=CCn1c(CSc2nc3ccccc3s2)nnc1SCC(=O)NCc1cccnc1 | -12 | -1 | -1 | 1 | 16 | -5
CC(C)Cc1nnc(NC(=O)c2cc3c(s2)CCC3)s1 | -38 | 0 | -1 | 0 | 85* | .
Cc1ccc(C(=O)N/N=C\c2ccc(-c3ccc(Cl)cc3)o2)cn1 | -13 | 12 | 13* | 0 | 1 | .
COc1ccc(Nc2nccc(N(C)C)c2C#N)cc1 | -11 | -1 | 0 | 0 | 16 | 6
COc1ccc2sc(SCCCS(=O)(=O)O)[n+](CCCS(=O)(=O)[O-])c2c1 | -16 | 0 | 8 | -2 | 9 | -4
CN(C)S(=O)(=O)c1ccc(Cl)c(NC(=O)COc2ccccc2[N+](=O)[O-])c1 | 1 | 0 | 13* | -1 | -9 | 0
CCOc1ccc(S(=O)(=O)c2c[nH]c3ccc(C)cc3c2=O)cc1 | . | 0 | 0 | 4 | . | .
COc1ccccc1C(CNC(=O)c1ccc(NS(=O)(=O)c2ccc(F)c(C)c2)cc1)N(C)C (stereo not drawn) | . | 1 | 10* | 0 | . | .
O=C(Nc1nccs1)c1ccc(NC(=O)c2ccco2)cc1 | -12 | 0 | 10* | -1 | -1 | 2
COc1ccc(/C=C\C(=O)c2c(O)ccc3c(C)cc(=O)oc23)cc1OC | 2 | 0 | 14* | 1 | 73* | 9
Cc1ccc(Cn2c(=O)sc3ccccc3c2=O)cc1 | -1 | 2 | 11* | -1 | 65 | 0
CCOc1cc(C(c2c(C)[nH][nH]c2=O)c2c(C)[nH][nH]c2=O)cc(Cl)c1O | . | 0 | 2 | -1 | . | .
COc1ccccc1NCC(=O)N/N=C/c1c(O)ccc2ccccc12 | . | 1 | 16* | 2 | . | .
CC1=C(C(=O)N(C(C)C)C(C)C)CC(CC(=O)NC2CCCCC2)C(=O)N1Cc1ccccc1 (stereo not drawn) | . | 2 | . | -1 | . | .
SMILES | EBV gp42 block | MPTP block | NR3A LBD binder | TbMetRS inhib | CHOP inh | WT yeast gro inh
O=C1N/C(=N\N=C\c2cccs2)SC1Cc1cccc(Cl)c1 (stereo not drawn) | -7 | 2 | -26 | 1 | 88* | -6
COc1ccc(C2c3cc(OC)c(OC)cc3CC3C(=O)OCC32)cc1OC (stereo not drawn) | . | 1 | 2 | 0 | . | .
Nc1ccc(O)cc1C(=O)OCC(=O)c1ccc(C2CCCCC2)cc1 | -3 | 6 | 5 | 0 | 39 | -11
Cc1[nH][nH]c(=O)c1N=Nc1ccccc1Cl | -6 | 3 | 1 | 0 | -1 | .
O=C(Cc1ccc(Cl)cc1)Nc1ccc(S(=O)(=O)Nc2cnc3ccccc3n2)cc1 | -5 | 1 | 10* | 1 | 5 | 1
COc1ccc(C(=O)NNC(=O)c2ccc(C(C)(C)C)cc2)cc1 | 3 | 2 | -1 | 0 | 84* | -17
COc1ccc(CN2CCCC(N3CCN(c4ccc(OC)cc4)CC3)C2)cc1 (stereo not drawn) | . | 0 | -1 | -1 | . | .
CCCCCC(C)NC(=O)c1ccoc1C (stereo not drawn) | 2 | -1 | -2 | 0 | 26 | 78*
Cc1cccc(/C=N/NC(=O)NC2CCCCC2)c1 | -1 | -1 | 0 | -2 | 18 | 21
Cc1ccc(N=CC2=C(O)CC(c3ccccc3Cl)CC2=O)cc1 (stereo not drawn) | -11 | 0 | 0 | 0 | 3 | .
CC(C)(O)C#Cc1ccc(C(=O)N2CCC(CCC(=O)NC3CC3)CC2)cc1 | . | -1 | 3 | 0 | . | .
NC(N)=NN=C1c2ccccc2-c2ccccc21 | . | -2 | 23* | -1 | . | .
CC(Sc1nc2ccccc2n1C)C(=O)Nc1ccc(N2CCOCC2)cc1 (stereo not drawn) | -7 | 0 | -1 | 0 | 9 | 8
CCC(=O)Nc1ccc(-c2cc(-c3ccccc3)nc(-c3ccc(NC(=O)CC)cc3)n2)cc1 | -2 | 4 | 16* | 0 | 10 | -1
NC(=O)c1ccc(C(F)(F)F)n(Cc2ccc(F)c(F)c2)c1=O | -1 | 2 | -3 | 0 | 32 | 8
Cc1ccnc(NC(=O)c2cccc(S(=O)(=O)N3CCN(c4ccccc4)CC3)c2)c1 | . | 1 | . | 0 | . | .
Nc1nc(Nc2ccccc2F)nc(NCc2ccccc2)c1[N+](=O)[O-] | -34 | 6 | -5 | -1 | 23 | .
Cc1ncoc1C(=O)N1CCCC(C(=O)c2ccc(-c3ccccc3)cc2)C1 (stereo not drawn) | -9 | 4 | -1 | 0 | 2 | 68*
CCc1ccc2oc(-c3cc(N)ccc3O)nc2c1 | 4 | -3 | -5 | 0 | 78* | 25
CN=C1c2cc3cc(OC)ccc3n2CCN1Cc1ccccc1 | -7 | 3 | -3 | 0 | 24 | 1
O=[N+]([O-])c1ccc(NN=Cc2ccc(O)cc2)nc1 | . | 1 | 26* | 0 | . | .
O=C1Nc2ccccc2C12OCC(COc1ccc(Cl)cc1)O2 (stereo not drawn) | -9 | 3 | -7 | 1 | 80* | 42
CCCn1c(=O)c(C(=O)N/N=C/c2ccc(F)cc2)c(O)c2ccccc21 | -5 | 0 | 19* | 0 | 44 | .
